Legend:
[1] = system: NCI-H1299; experiment: Release of NCI-H1299 cells from DNA damage-induced cell cycle arrest by CEA; assay type: functional, cell-based; details: Homo sapiens
Summary of the method: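 NCI-H1299 lung carcinoma cells were arrested by 16 h camptothecin treatment, then exposed to inhibitor for a further 8 h. Escape into mitosis was read as mitosis-specific nucleolin phosphorylation in an antibody-coated bead-based assay. EC50 came from a 10-point half-log dilution series, averaged over tetraplicate determinations.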

[2] = molecular target: T1, Serine/threonine-protein kinase Chk1 (Homo sapiens, UniProt O14757); experiment: Inhibition of Chek1
T1 sequence (O14757 whole entry): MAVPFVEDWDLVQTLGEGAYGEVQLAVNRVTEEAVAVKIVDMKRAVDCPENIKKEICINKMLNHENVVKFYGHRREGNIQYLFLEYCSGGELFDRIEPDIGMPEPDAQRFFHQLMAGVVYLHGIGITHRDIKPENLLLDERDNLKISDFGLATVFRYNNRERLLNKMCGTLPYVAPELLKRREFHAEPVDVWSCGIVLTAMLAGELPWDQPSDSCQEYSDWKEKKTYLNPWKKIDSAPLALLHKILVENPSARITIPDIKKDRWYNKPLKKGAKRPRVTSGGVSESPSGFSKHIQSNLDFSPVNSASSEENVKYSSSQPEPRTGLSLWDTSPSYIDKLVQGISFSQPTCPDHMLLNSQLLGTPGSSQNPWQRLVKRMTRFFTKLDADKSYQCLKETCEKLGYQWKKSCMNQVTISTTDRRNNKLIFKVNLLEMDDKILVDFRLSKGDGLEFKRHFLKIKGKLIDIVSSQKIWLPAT

[3] = molecular target: Cyclin-dependent kinase 7 (Homo sapiens, UniProt P50613); experiment: Inhibition of Cdk7
Sequence of Cyclin-dependent kinase 7 (P50613 whole entry): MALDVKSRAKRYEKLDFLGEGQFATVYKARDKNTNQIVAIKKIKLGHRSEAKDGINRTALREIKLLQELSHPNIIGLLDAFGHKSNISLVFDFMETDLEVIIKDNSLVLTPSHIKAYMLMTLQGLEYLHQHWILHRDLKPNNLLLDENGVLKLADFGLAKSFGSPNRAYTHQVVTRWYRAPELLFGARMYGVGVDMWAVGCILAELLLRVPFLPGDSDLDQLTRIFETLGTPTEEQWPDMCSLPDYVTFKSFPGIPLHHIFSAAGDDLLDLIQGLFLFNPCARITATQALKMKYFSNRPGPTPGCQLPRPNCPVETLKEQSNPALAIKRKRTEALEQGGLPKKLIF

[4] = organism: Homo sapiens; experiment: Selectivity for Chek1 over Cdk7
[5] = molecular target: T1, Serine/threonine-protein kinase Chk1; experiment: Inhibition of autophosphorylation of Chek1 in NCI-H1299 cells; assay type: functional, cell-based
Summary of the method: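 Cyto-blot of Chek1 autophosphorylation with phospho-S296 Chek1 antibody in NCI-H1299 lung carcinoma cells. Cells incubated with inhibitor 2 h, then camptothecin added for a further 4 h. Cellular assay ATP 2.0 mM. 10-point, 3-fold dilution series. IC50 averaged over triplicate determinations.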

Row | Structure (SMILES) | EC50 [1] | IC50 [2] | IC50 [3] | Ratio IC50 [4] | IC50 [1] | IC50 [5]
1 | CNC(=O)c1ccc2c(-c3cc4cc(CN5CCOCC5)ccc4[nH]3)n[nH]c2c1 | 650 nM | 13 nM | 4900 nM |  |  | 
2 | c1csc(-c2ccc3c(-c4cc5cc(CN6CCCCC6)ccc5[nH]4)n[nH]c3c2)n1 | 2000 nM | 48 nM | 4000 nM | 83 |  | 
3 | NCc1nn[nH]c1-c1ccc2c(-c3cc4cc(CN5CCC(F)CC5)ccc4[nH]3)n[nH]c2c1 | 610 nM | 0.11 nM | 300 nM |  |  | 
4 | c1cnn(-c2ccc3c(-c4cc5cc(CN6CCCCC6)ccc5[nH]4)n[nH]c3c2)n1 | 4500 nM | 34 nM | 480 nM | 14 |  | 
5 | c1ccc2[nH]c(-c3n[nH]c4cc(-c5nnn[nH]5)ccc34)cc2c1 |  | 27 nM |  |  | > 10 µM | > 10 µM
6 | Cc1cnnn1-c1ccc2c(-c3cc4cc(CN5CCCCC5)ccc4[nH]3)n[nH]c2c1 | 1400 nM | 30 nM | 420 nM | 14 |  | 
7 | CN(C)C(=O)c1ccc2c(-c3cc4cc(CN5CCOCC5)ccc4[nH]3)n[nH]c2c1 | 4000 nM | 80 nM | > 100000 nM |  |  | 
8 | c1cnn(-c2ccc3c(-c4cc5cc(CN6CCCCC6)ccc5[nH]4)n[nH]c3c2)c1 | > 10000 nM | 110 nM | 2300 nM | 22 |  | 
9 | CC(=O)N1CCN(Cc2ccc3[nH]c(-c4n[nH]c5cc(C#N)ccc45)cc3c2)CC1 |  | 17 nM | 39 nM |  | > 10 µM | 1 µM
10 | Cn1cc(-c2ccc3c(-c4cc5cc(CN6CCOCC6)ccc5[nH]4)n[nH]c3c2)cn1 |  | 530 nM |  |  |  | 
11 | COc1cc(-c2ccc3c(-c4cc5cc(CN6CCCCC6)ccc5[nH]4)n[nH]c3c2)ccc1O | 92 nM | 0.25 nM | 310 nM |  |  | 
12 | c1ccc(-c2ccc3c(-c4cc5cc(CN6CCCCC6)ccc5[nH]4)n[nH]c3c2)cc1 | 5000 nM | 45 nM | 7000 nM | 160 |  | 
13 | OCc1nn[nH]c1-c1ccc2c(-c3cc4cc(CN5CCC(F)CC5)ccc4[nH]3)n[nH]c2c1 | 340 nM | 0.3 nM | 180 nM |  |  | 
14 | c1cc2[nH]c(-c3n[nH]c4cc(-c5cnsc5)ccc34)cc2cc1CN1CCCCC1 | > 10000 nM | 12 nM | 18 nM | 1.5 |  | 
15 | CC(=O)N1CCN(Cc2ccc3[nH]c(-c4n[nH]c5ccccc45)cc3c2)CC1 |  | 640 nM |  |  |  | 
16 | COC(=O)c1ccc2c(-c3cc4cc(CN5CCOCC5)ccc4[nH]3)n[nH]c2c1 | 1930 nM | 62 nM | 6500 nM |  |  | 
17 | N#Cc1ccc2c(-c3cc4cc(CN5CCOCC5)ccc4[nH]3)n[nH]c2c1 | > 50000 nM | 30 nM |  |  |  | 
18 | CC(=O)N1CCN(Cc2ccc3[nH]c(-c4n[nH]c5cc(-c6nnn[nH]6)ccc45)cc3c2)CC1 |  | 2.3 nM |  |  | > 10 µM | > 10 µM
19 | c1cc2[nH]c(-c3n[nH]c4cc(-c5cn[nH]c5)ccc34)cc2cc1CN1CCOCC1 | > 50000 nM | 10 nM | 25 nM |  |  | 
20 | c1cn(-c2ccc3c(-c4cc5cc(CN6CCCCC6)ccc5[nH]4)n[nH]c3c2)nn1 | 350 nM | 2.6 nM | 57 nM | 22 |  | 
21 | CC(=O)N1CCN(Cc2ccc3[nH]c(-c4n[nH]c5cc(Cl)ccc45)cc3c2)CC1 |  | 120 nM |  |  |  | 
22 | c1cc(-c2ccc3c(-c4cc5cc(CN6CCOCC6)ccc5[nH]4)n[nH]c3c2)[nH]n1 | > 50000 nM | 59 nM | 34 nM | 0.58 |  | 
23 | NC(=O)c1ccc2c(-c3cc4cc(CN5CCOCC5)ccc4[nH]3)n[nH]c2c1 | 980 nM | 12 nM | 1300 nM |  |  | 
24 | OCc1n[nH]nc1-c1ccc2c(-c3cc4cc(CN5CCCCC5)ccc4[nH]3)n[nH]c2c1 | 690 nM |  | 56 nM | 190 |  | 
